Laboratory results published in the RNAGym collection of RNA variant scans (doi:10.1126/science.aae0568).
Variants at the floor of the assay were thinned out.

B1: tRNA (parent)
chain: GUUCCGUUGGCGUAAUGGUAACGCGUCUCCCUCCUAAGGAGAAGACUGCGGGUUCGAGUCCCGUACGGAACG

Variants of: B1
Experiment: yeast fitness relative to wild type (ratio to wild type); higher = fitter; tRNA-Arg(CCU), competitive growth, 37 C, YPD
Summary of the method: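 A pool of Saccharomyces cerevisiae strains, each with a tRNA-Arg(CCU) gene variant at the native genomic locus, was competed in YPD at 37°C for 24 hours across six parallel replicates. The variants had been chemically synthesised at a 3% per-site mutation rate over 69 sites, and gene amplicons before and after competition were read by 100-nucleotide paired-end sequencing. Darwinian fitness relative to wild type rested on changes in genotype frequencies. Genotypes required ≥ 100 starting reads, and estimates < 0.5 were set to 0.5.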
In the case of C5G C27U G51A C60G A70G, the yeast fitness is reported as ≤ 0.5. In the case of C5G C31U G58C C62A, the yeast fitness is reported as ≤ 0.5. Variant C5G C33G C55U has a yeast fitness of 0.875. In the case of C5G C24U C33U C46A, the yeast fitness is reported as ≤ 0.5. In the case of C5G G6C C46A, the yeast fitness is reported as ≤ 0.5. With C5G A42U G67A the yeast fitness was 0.532. Variant C5G C24U has a yeast fitness of 0.893. With C5G A37C G38A C60G the yeast fitness was ≤ 0.5. With C5G A21C C29U C31G A43U A65U the yeast fitness was ≤ 0.5. For C5G G6C C30G C33U A45U, the yeast fitness was ≤ 0.5. C5G C60G A70C gave a yeast fitness of 0.509. In the case of C5G C24U C33U A57U A69U, the yeast fitness is reported as ≤ 0.5. For C5G A21G U32C C62U A65U G68A, the yeast fitness was ≤ 0.5. For C5G C11U A70C, the yeast fitness was ≤ 0.5. For C5G A37G C46G C61A, the yeast fitness was ≤ 0.5. In the case of C5G A37U C49G, the yeast fitness is reported as ≤ 0.5. In the case of C5G C27G C29U C31U A45G C49A C66U, the yeast fitness is reported as ≤ 0.5. Work on C5G A57G C66A yielded a yeast fitness of 0.564. In the case of C5G C11A A15G G18A C30G U54C, the yeast fitness is reported as ≤ 0.5. For C5G C29A G48A A65U, the yeast fitness was ≤ 0.5. For C5G A37U C46U A69C, the yeast fitness was ≤ 0.5. Work on C5G A57U yielded a yeast fitness of 0.735. Variant C5G A57G has a yeast fitness of 0.882. Variant C5G A40C A70G has a yeast fitness of 0.543. In the case of C5G C11U C61G, the yeast fitness is reported as ≤ 0.5. For C5G C24G G41C, the yeast fitness was ≤ 0.5. For C5G C66G G68C, the yeast fitness was ≤ 0.5. For C5G C24G C29A A43U G68C, the yeast fitness was ≤ 0.5. In the case of C5G C11A C29G C33U G50A, the yeast fitness is reported as ≤ 0.5. With C5G C22U U28G U54C A65G the yeast fitness was ≤ 0.5. For C5G C33G G67A, the yeast fitness was ≤ 0.5. For C5G A40C G52A C62U, the yeast fitness was ≤ 0.5. For C5G A45G A69U, the yeast fitness was 0.688. Variant C5G C29A G56A has a yeast fitness of 0.615. C5G C60A showed a yeast fitness of 0.663. Variant C5G C60G has a yeast fitness of 0.581. For C5G A21G U28C U32C A65U G68A, the yeast fitness was ≤ 0.5. In the case of C5G C22U A57G, the yeast fitness is reported as ≤ 0.5. In the case of C5G C11G C34U C55U G67C, the yeast fitness is reported as ≤ 0.5. Variant C5G C11A has a yeast fitness of 0.609. Variant C5G A37C G51C A57G has a yeast fitness of 0.598. C5G C11U A42G C49U A70U gave a yeast fitness of 0.588. In the case of C5G C49U U59G, the yeast fitness is reported as 0.579. For C5G C24G A45C A70U, the yeast fitness was ≤ 0.5. With C5G C11U G25C G52U A70C the yeast fitness was ≤ 0.5. C5G C55U G67A gave a yeast fitness of 0.598. With C5G C49U G63C the yeast fitness was ≤ 0.5. In the case of C5G C27U G67A, the yeast fitness is reported as 0.524. In the case of C5G C11U A42G C49U A69C A70G, the yeast fitness is reported as ≤ 0.5. In the case of C5G C11G A15U C55A, the yeast fitness is reported as ≤ 0.5. C5G C49G G63A gave a yeast fitness of 0.57. With C5G C49U the yeast fitness was 0.815. In the case of C5G C24U C33U C34U G44A C62G, the yeast fitness is reported as ≤ 0.5. Variant C5G A21U C33U G50A has a yeast fitness of 0.835. C5G C29U G39A gave a yeast fitness of 0.671. With C5G C11G C62U the yeast fitness was ≤ 0.5. Work on C5G C30U A42G yielded a yeast fitness of 0.57. For C5G C11U C60G, the yeast fitness was ≤ 0.5. In the case of C5G A21U C29U A37U A43G C66G, the yeast fitness is reported as ≤ 0.5. For C5G C11U G17A A20C C49G, the yeast fitness was ≤ 0.5. Work on C5G A40G U54A yielded a yeast fitness of 0.579. With C5G G6A G23A the yeast fitness was ≤ 0.5. For C5G A36G A40C, the yeast fitness was 0.683. For C5G C31U C60U A69G, the yeast fitness was ≤ 0.5. With C5G C11U A37C A57G the yeast fitness was ≤ 0.5. C5G C11G C24U C62A gave a yeast fitness of 0.584. Work on C5G C29U A37G C66U yielded a yeast fitness of 0.536. For C5G C27G G44C U59A, the yeast fitness was ≤ 0.5. C5G C61G gave a yeast fitness of 0.63. C5G C61U showed a yeast fitness of 0.736. C5G C61A showed a yeast fitness of 0.651. For C5G C29A U59A, the yeast fitness was ≤ 0.5. In the case of C5G G6C C33A A40U A70C, the yeast fitness is reported as ≤ 0.5. Variant C5G C22G U28A C31G C55A G68C has a yeast fitness of 0.551. For C5G A65G, the yeast fitness was 1. With C5G C27G G38C G56C the yeast fitness was ≤ 0.5. For C5G C27G C34G, the yeast fitness was ≤ 0.5. C5G A45C A70C gave a yeast fitness of 0.725. C5G C30A A36G C61A showed a yeast fitness of 0.592. For C5G C55G U59C C60U G67U, the yeast fitness was ≤ 0.5. For C5G C11G A21C U28G C66U, the yeast fitness was 0.605. In the case of C5G A40U C62U, the yeast fitness is reported as ≤ 0.5. C5G A42G A70C showed a yeast fitness of 0.805. Work on C5G C11U U19C G41C yielded a yeast fitness of 0.536. C5G A36C gave a yeast fitness of 0.772. Work on C5G A36G yielded a yeast fitness of 1.01. C5G A36U gave a yeast fitness of 0.583. In the case of C5G A45C C66G, the yeast fitness is reported as ≤ 0.5. With C5G C11A U26C A40U U64C the yeast fitness was ≤ 0.5. Variant C5G C29U A70C has a yeast fitness of 0.527. With C5G C22G C31A C49G G63C A69U the yeast fitness was ≤ 0.5. In the case of C5G C29A U32G, the yeast fitness is reported as ≤ 0.5. C5G C29U C30A C66U gave a yeast fitness of 0.645. In the case of C5G C31A C55U A65C A70U, the yeast fitness is reported as ≤ 0.5. Variant C5G C22G G56A has a yeast fitness of 0.788. C5G C27U G56A gave a yeast fitness of 0.619. In the case of C5G A36U G52C G67U A69U, the yeast fitness is reported as ≤ 0.5. With C5G C33G C60G C66G the yeast fitness was 0.584. In the case of C5G C27G A65C A70C, the yeast fitness is reported as 0.552. For C5G C11A A14G G25C U28C C29G, the yeast fitness was ≤ 0.5. With C5G C49U C61G the yeast fitness was 0.534. For C5G C30U G44C, the yeast fitness was ≤ 0.5. For C5G C60U C62G, the yeast fitness was 0.634. Work on C5G G9A A20G yielded a yeast fitness of 0.553. C5G A40U G44A C61A showed a yeast fitness of 0.567. Work on C5G C27U C34U G56C yielded a yeast fitness of 0.646. With C5G C34U A70U the yeast fitness was ≤ 0.5. Work on C5G C11U A37C C49U C60A C66G yielded a yeast fitness of 0.685. Variant C5G A21G U26C C27G G48C G67A has a yeast fitness of 0.531. For C5G C33U A57G, the yeast fitness was ≤ 0.5. In the case of C5G A45U C61U C66U, the yeast fitness is reported as ≤ 0.5. Variant C5G C24G C30G C31U U35A A36U has a yeast fitness of 0.755. With C5G G6A G48A the yeast fitness was ≤ 0.5. C5G A42G A69C gave a yeast fitness of 0.568. With C5G C27U A36U C60G the yeast fitness was ≤ 0.5. In the case of C5G C34G C66U, the yeast fitness is reported as ≤ 0.5. With C5G A70G the yeast fitness was 0.848. C5G C11U A37C U64C gave a yeast fitness of 0.609. C5G C31U G63A showed a yeast fitness of 0.683. For C5G A40G A57G, the yeast fitness was ≤ 0.5. With C5G C29U the yeast fitness was 0.793. Work on C5G C29G yielded a yeast fitness of 0.779. For C5G C29A, the yeast fitness was 0.604. In the case of C5G C11A A14G G25C C29G A70G, the yeast fitness is reported as ≤ 0.5. With C5G C46G C49U the yeast fitness was 0.646. With C5G C61U A70G the yeast fitness was 0.707. Work on C5G C22G yielded a yeast fitness of 0.652. C5G C22U showed a yeast fitness of 0.72. With C5G C22A the yeast fitness was 0.766. With C5G C61A G67A the yeast fitness was 0.529. In the case of C5G C31A A37C G48A G58C, the yeast fitness is reported as 0.565. For C5G C11U A37C A43G G50A, the yeast fitness was ≤ 0.5. Variant C5G C27U A43U has a yeast fitness of 0.54. C5G C30G G52C gave a yeast fitness of 0.519. Work on C5G C30G G52A yielded a yeast fitness of 0.523. C5G A21G U32C gave a yeast fitness of 0.63. In the case of C5G C27A C31A A42C, the yeast fitness is reported as ≤ 0.5. With C5G A37G C46G A57G the yeast fitness was ≤ 0.5. Variant C5G C22A A69C has a yeast fitness of 0.603. In the case of C5G C31G C46A G63C A65U, the yeast fitness is reported as ≤ 0.5. In the case of C5G C61G A65U, the yeast fitness is reported as ≤ 0.5. C5G C34G gave a yeast fitness of 0.62. Variant C5G C34U has a yeast fitness of 0.599. For C5G A37G G41C, the yeast fitness was ≤ 0.5. For C5G A21C C33U, the yeast fitness was 0.535. For C5G A21C C33G, the yeast fitness was ≤ 0.5. For C5G C24G C30G C31U U35A A36U G44A C61U, the yeast fitness was 0.67. For C5G A21U C55U, the yeast fitness was 0.6. For C5G C22G C66U, the yeast fitness was ≤ 0.5. C5G A36G G68C showed a yeast fitness of 0.596. Work on C5G A36G G68U yielded a yeast fitness of 0.525. With C5G C29U A43C U54G C60G C62U the yeast fitness was ≤ 0.5. For C5G A21G C30U A40U, the yeast fitness was ≤ 0.5. Variant C5G C55U C61A has a yeast fitness of 0.605. In the case of C5G C34G U47A C62A G63A, the yeast fitness is reported as ≤ 0.5. In the case of C5G C11U A14U A37U A45C, the yeast fitness is reported as ≤ 0.5. In the case of C5G C46U G51A U54G, the yeast fitness is reported as 0.571. In the case of C5G C27U G63A, the yeast fitness is reported as ≤ 0.5. C5G C49U G58C showed a yeast fitness of 0.622. For C5G C11U G48C C49A A57C, the yeast fitness was ≤ 0.5. C5G A21U C29A gave a yeast fitness of 0.631. For C5G C27G A45C, the yeast fitness was ≤ 0.5. With C5G A42G U54A the yeast fitness was 0.639. For C5G C22U G56C, the yeast fitness was ≤ 0.5. With C5G A43C G48C U64C the yeast fitness was ≤ 0.5. For C5G A37U A43C A65U, the yeast fitness was ≤ 0.5. Variant C5G A42G C60G C61G has a yeast fitness of 0.669.
